The text below walks through data of paper PMC9278990 (Nature structural & molecular biology, 2021).

Entries after “also recorded” stand apart in the source; their conditions may differ. No end group written: not given here.

For one test, the system named is FLCN–LDHA complex. Description: FLCN-LDHA complex disruption in HEK293. In kind it is cell-based, human. To be noted: HEK293, exogenous addition, 6 h; n=3. The method, boiled down:
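HEK293 cells were given exogenous lactate or pyruvate for 6 h. Lysates underwent anti-FLCN IP (antibody 1 h, then protein G agarose 2 h, 4 °C), four washes in lysis buffer, Laemmli elution and immunoblotting alongside whole-cell extracts. Three independent experiments.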

For test [1], the system named is LDHA. Description: Fluorescence polarization anisotropy binding to LDHA. Also on record: species or system human. To be noted: rhodamine B-labeled peptide, pH 7.2, 30 min on ice, n = 3. In general terms: Fluorescence polarisation rises when a labelled molecule tumbles more slowly, as on binding a larger partner.
In the next test the test system is pTyr10-LDHA. Description: LDHA activity. In kind it is cell-based, human. To be noted: rhodamine B-labeled peptides, pTyr10-LDHA normalized to NT; n=3. The method, boiled down:
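HEK293 cells were treated with 1 μM rhodamine B-labeled peptides for 2 h. Whole-cell lysates were immunoblotted for pTyr10-LDHA, and band density was expressed as fold change versus untreated cells. n = 3.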

In test [2] the test system is LDHA. Kind of test: LDHA kinetics and inhibition assay. In kind it is biochemical, human. To be noted: n = 3; for potency as compared to LDHA inhibitor FX11: 2 nM FLCN or 100 nM FLCN-10 versus 60 μM FX11, pH 7.0, 2 mM pyruvate; for mode of LDHA inhibition: 50 mM Tris-HCl pH 7.0, 2 mM pyruvate, varied NADH, 2 nM FLCN or 100 nM FLCN-10. The method, boiled down:
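Reactions contained 50 mM Tris-HCl pH 7.0, 2 mM pyruvate and varied NADH, with test protein (2 nM), test peptide (100 nM) or reference inhibitor FX11 (60 μM). Triplicates, ≥2 independent assays. IC50 came from curve fitting; Ki came from Lineweaver–Burk analysis and IC50-to-Ki conversion.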

A further test has as its system dimeric LDHA. Description: LDHA activity, predominantly dimeric LDHA. In kind it is biochemical, human. To be noted: LDHA 10 ng/μl (predominantly dimeric), increasing amounts of FLCN protein or FLCN-10; n=3.
Test [3] deals with LDHA. Description: Co-immunoprecipitation of FLCN with LDHA. In kind it is binding, human. To be noted: expressed in HEK293 cells, FLAG IP, immunoblot. The method, boiled down: (§1)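 Lysates came from transfected HEK293 cells (24 h post-transfection) or, for endogenous FLCN IP, from LDHA or LDHB knockout HAP1 cells. Capture used anti-FLAG or anti-HA agarose (2 h, 4 °C) or anti-LDHA/anti-FLCN antibody (1 h) followed by protein G agarose (2 h, 4 °C). Beads were washed four times in NP40 lysis buffer, eluted in Laemmli buffer and immunoblotted.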
(In western blotting, separated proteins are transferred to a membrane and probed.)

A further test relates to LDHB. Description: Co-immunoprecipitation of FLCN with LDHB. In kind it is binding, human. To be noted: HEK293 cells, LDHB-FLAG IP; HAP1 cells. The method, boiled down: as §1
For test [4], the system named is LDHA/LDHB chimeric constructs. Kind of test: Co-IP of FLCN with LDHA/LDHB chimeric constructs. In kind it is binding, human. To be noted: HEK293, co-IP.
Test [5] deals with LDHA. Description: Cibacron Blue-agarose pulldown of LDHA. In kind it is binding, human. To be noted: HEK293 cells overexpressing FLCN; Cibacron blue agarose 1 h at 4 °C; n=3. The method, boiled down: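 Lysates of HEK293 cells expressing empty vector or FLCN-FLAG were incubated with Cibacron Blue agarose for 1 h at 4 °C. LDHA was immunoblotted and the pulldown:input ratio was normalized to vector.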

For test [6], the system named is LDHA. Kind of test: Native PAGE of LDHA oligomers. Further details: species or system human. The method, boiled down:
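HEK293 cells were transiently transfected with pcDNA3 constructs (TransIT-2020) for 24 h and lysed. Lysates were mixed with non-denaturing loading buffer (250 mM Tris-HCl pH 6.8, 30% glycerol, 0.05% bromophenol blue; 5× stock) for 5 min at room temperature. Samples were resolved on Tris-HCl gels in native running buffer (25 mM Tris, 192 mM glycine).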

For the next test, the system named is UOK257 cells. Description: Extracellular acidification rate. In kind it is cell-based, human. To be noted: n = 8. The method, boiled down: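 UOK257 cells were transfected at 50% confluency in 100-mm dishes (24 h), or left untransfected for peptide treatment. Cells were seeded at 1 × 10^5 per well 24 h before assay and treated immediately before measurement (peptide, 2 h). ECAR was read by Seahorse XF glycolytic stress test. Transfection n = 8, peptide n = 4 independent samples.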

The next test concerns ccRCC cells. Description: Apoptosis in ccRCC cells on FLCN overexpression. In kind it is cell-based, human. The note with it: 786-O, Caki-1 and Caki-2, FLAG-tagged FLCN, immunoblot.
A further test deals with LDH. The note with it: UOK257 lysates, 2 μg plasmid; n = 3.
Where [7] appears, read: overexpression of FLCN in HEK293, native PAGE.

As to `CC(O)C(=O)O` (centres unmarked) [lactate], the “effect on FLCN–LDHA complex” value in the test with FLCN–LDHA complex is “much milder effect on dissociation of LDHA from FLCN”.

Consider `CC(=O)C(=O)O` [pyruvate], for which the “effect on FLCN–LDHA complex” value with FLCN–LDHA complex is “disruption of the FLCN–LDHA complex”.

Regarding “FLCN-1: peptide derived from aa 220–230 of FLCN (QRMNTAFTPFL; also: rhodamine B label (position not given here))”, the “binding to LDHA (in words)” value with LDHA [1] is “bound tightly to LDHA”. The “LDHA activity in HEK293 cells” value with pTyr10-LDHA is on record as “effectively reduced LDHA activity”.

Regarding “FLCN-10: decapeptide derived from the FLCN loop region; aa 219–228 (AQRMNTAFTP; also: rhodamine B label (position not given here))”, the “binding to LDHA (in words)” value with LDHA [1] is reported as “greatly enhanced binding”. Further, in the test on LDHA [2], the “potency as compared to LDHA inhibitor FX11” value is “greatly improved potency” and the “mode of LDHA inhibition” value is given as “uncompetitively inhibits LDHA”. Also, the “inhibition of dimeric LDHA” value with dimeric LDHA is on record as “effectively inhibit dimeric”.

Turning to folliculin [FLCN], in the test with LDHA [2], the “potency as compared to LDHA inhibitor FX11” value was “greatly improved potency” and the “mode of LDHA inhibition” value was “uncompetitively inhibits LDHA; also recorded: uncompetitive inhibitor of LDHA”. The “inhibition of dimeric LDHA” value with dimeric LDHA was “effectively inhibit dimeric”. Besides, the “binding to LDHA (co-IP)” value in the test on LDHA [3] is listed as “specifically bound to LDHA”. Besides, in the test with LDHB, the “binding to LDHB (co-IP)” value was “no interaction with LDHB was detected”. The “binding to LDHA with both domains (NC) replaced by LDHB” value in test [4] (NC chimeric construct) is listed as “completely abrogated FLCN interaction”. The “binding to LDHA with LDHB N domain or C domain individually” value in [4] (chimeric constructs (first 22 / last 38 amino acids swapped)) is “preserved binding”. The “LDHA binding to Cib-agarose” value in the test on LDHA [5] is listed as “greatly diminished”. Further, the “preference for LDHA oligomeric state” value with LDHA [6] (dimer compared to tetramer) is “prefers binding to the less active LDHA dimer”. Besides, in the test on LDHA [6] (setting [7]), the “effect on large oligomeric complexes of LDHA” value is “decrease in large oligomeric complexes of LDHA” and the “formation of dimeric LDHA species (70 kDa)” value was “induces formation of a dimeric LDHA species”. The “ECAR, transfection of 2 μg plasmid” value in the test on UOK257 cells (UOK257, 2 μg transfection) was “little effect”. In addition, in the test on UOK257 cells (UOK257, 8 μg transfection), the “ECAR, transfection of 8 μg plasmid” value is on record as “reduced ECAR to a similar level as the FLCN-replaced control cell line”. For the same compound, the “apoptosis in ccRCC on overexpression” value with ccRCC cells was “induced apoptosis in ccRCC cells”. In addition, in the test on LDH, the “LDH activity after transfection of 2 μg” value is ~ 77%.
